Data published in ChEMBL document CHEMBL3853307, “Anti-inflammatory Effect of Methyl Gallate on Experimental Arthritis: Inhibition of Neutrophil Recruitment, Production of Inflammatory Mediators, and Activation of Macrophages” (J Nat Prod, 2016).
Active and inactive are the calls of the source. No cut-off for these calls is given here.

Key:
Mus musculus [1] = test: Antiinflammatory activity in C57BL/6 mouse assessed as inhibition of zymosan-induced IL-1beta production in cell-free supernatant of knee joint synovial washes at 7 mg/kg, po administered 1 hr prior to zymosan challenge measured at 6 to 24 hrs by sandwich ELISA method; assay type: functional, organism-based
Summary of the method: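 Male C57BL/6 mice (18−22 g), fasted overnight, dosed orally (in filtered water, 200 μL) or i.p. 1 h before i.a. zymosan (500 μg in 25 μL saline) into left knee; contralateral knee got vehicle. Synovial cavity washed twice with 150 μL PBS/10 mM EDTA at 6 and 24 h; washes spun 400g 10 min, 4 °C. Cytokines measured by sandwich ELISA, LTB4/PGE2 by EIA (pg/mL); six mice/group, two experiments.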

Mus musculus [2] = test: Antiinflammatory activity in C57BL/6 mouse assessed as inhibition of zymosan-induced neutrophil migration in articular cavity at 7 mg/kg, po administered 1 hr prior to zymosan challenge measured at 24 hrs relative to control; assay type: functional; details: C57BL/6, po
Summary of the method: (§1)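 Male C57BL/6 mice, fasted overnight, dosed orally (vehicle saline/water, 200 μL) or i.p. 1 h before zymosan (500 μg in 25 μL saline, i.a., left knee). Knee swelling measured as change in transverse diameter from basal by digital caliper (mm). Synovial washes (PBS/EDTA) counted on a particle counter; differentials from May-Grünwald-Giemsa cytospins, cells ×10^5/cavity. Sampled at 6 and/or 24 h; seven mice/group.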

Mus musculus [3] = test: Antiinflammatory activity in C57BL/6 mouse assessed as inhibition of zymosan-induced mononuclear cells recruitment in synovial cavity at 0.7 to 70 mg/kg, po administered 1 hr prior to zymosan challenge measured after 6 to 24 hrs by Grunwald-Giemsa-stained cytospin smear; assay type: functional, organism-based
Mus musculus [4] = test: Antiinflammatory activity in C57BL/6 mouse assessed as inhibition of zymosan-induced knee joint edema formation at 0.7 to 70 mg/kg, po administered 1 hr prior to zymosan challenge measured at 6 hrs; assay type: functional, organism-based; summary of the method: as §1
Mus musculus [5] = test: Antiinflammatory activity in C57BL/6 mouse assessed as inhibition of zymosan-induced knee joint edema formation at 7 mg/kg, po administered 1 hr prior to zymosan challenge measured at 24 hrs relative to control; assay type: functional; details: C57BL/6, Knee joint; summary of the method: as §1
J774.A1 [6] = test: Antiinflammatory activity in mouse J774A.1 cells assessed as inhibition of zymosan and IFNgamma-induced nitric oxide production at 10 uM preincubated for 1 hr followed by zymosan and IFNgamma addition measured after 24 hrs by colorimetric Griess test; assay type: functional, cell-based
Summary of the method: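 J774A.1 macrophages (1 × 10^5/well, RPMI/10% FBS) adhered 24 h, preincubated 1 h with compound (0.1−10 μM) or dexamethasone (1 μM), then stimulated with zymosan (10 μg per 10^5 cells) and/or IFN-γ (25 U/mL) for 24 h. Supernatant IL-6 by sandwich ELISA; nitrite by Griess reaction at 540 nm. Quadruplicate wells, two experiments.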

[7] = Cytotoxicity against C57BL/6 mouse neutrophils assessed as cell viability at 100 uM after 2 hrs by lactate dehydrogenase assay relative to control; assay type: toxicity, Neutrophil; details: read-out: Activity
Summary of the method: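 Bone-marrow neutrophils from C57BL/6 mice, Percoll-purified (65%/72% interface, ~85-90% purity), plated at 1 × 10^5 cells/well; fresh medium with or without Tween 20 (3%) or compound (0.01−100 μM), quadruplicate; 2 h incubation. LDH released into supernatant measured, 20−30 min at room temperature, stopped with 1 N HCl; absorbance 490 nm minus 690 nm background.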

J774.A1 [8] = test: Antiinflammatory activity in mouse J774A.1 cells assessed as inhibition of zymosan and IFNgamma-induced iNOS expression at 1 to 10 uM preincubated for 1 hr followed by zymosan and IFNgamma addition measured after 24 hrs by Western blot analysis; assay type: functional, cell-based
Summary of the method: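 J774A.1 cells in six-well plates pretreated 1 h (0.1−10 μM) before zymosan (10 μg per 10^5 cells) and/or IFN-γ (25 U/mL) for 24 h. Lysates (Tris/NaCl/MgCl2/0.5% NP40 with protease inhibitors); 30 μg protein run on 7.5% SDS-PAGE, transferred to PVDF, probed for COX-2, iNOS and α-tubulin.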

Mus musculus [9] = test: Antiinflammatory activity in zymosan-induced C57BL/6 mouse pleurisy model assessed as reduction in protein extravasation in thoracic cavity at 10 to 50 mg/kg, po administered 1 hr prior to zymosan challenge measured after 4 hrs; assay type: functional, organism-based
Summary of the method: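 Oral pretreatment 1 h before intrathoracic zymosan (100 μg/cavity in 100 μL saline). Cavities washed at 4 h with 1 mL PBS/10 mM EDTA. Total leukocytes counted on a particle counter, differentials from May-Grünwald-Giemsa cytospins (×10^6/cavity). Supernatant after 400g 10 min assayed for total protein by Bradford.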

Neutrophil [10] = test: Antiinflammatory activity in C57BL/6 mouse neutrophils assessed as inhibition of CXCL1/KC-induced neutrophil chemotaxis at 0.1 to 1 uM preincubated for 1 hr followed by CXCL1/KC-induction measured after 1 hr by Wright-Giemsa staining-based light microscopic method; assay type: functional, cell-based
Summary of the method: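 Bone marrow neutrophils from C57BL/6 femurs, purified on a 65%/72% Percoll gradient (~85−90% purity). 10^5 cells preincubated 1 h with compound or medium, then placed in a 48-well Boyden chamber over CXCL-1/KC (250 nM) across a 5 μm polycarbonate filter, 60 min at 37 °C, 5% CO2. Filter Wright-Giemsa stained; migrated cells counted in 15 fields; quadruplicate wells.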

Neutrophil [11] = test: Antiinflammatory activity in C57BL/6 mouse neutrophils assessed as inhibition of neutrophil adhesion to TNFalpha-primed mouse tEnd.1 cells at 0.1 uM preincubated for 1 hr with neutrophils followed by tEND.1 cells addition measured after 1 hr by Giemsa staining-based light microscopic method; assay type: functional, cell-based
Summary of the method: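 tEnd.1 endothelioma cells (10^4/well, 24 h) primed with mouse TNF-α (10 ng/mL) for 4 h. Bone marrow neutrophils preincubated 1 h with compound (0.1 μM) or fucoidan (25 μg/mL), then added at 50 per tEnd.1 cell for 1 h at 37 °C with shaking. After washing and Giemsa staining, adhesion index = fraction of tEnd.1 with bound neutrophils × neutrophils per tEnd.1 × 100.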

Mus musculus [12] = test: Antiinflammatory activity in C57BL/6 mouse assessed as inhibition of zymosan-induced mononuclear cells migration in articular cavity at 7 mg/kg, po administered 1 hr prior to zymosan challenge measured at 6 to 24 hrs; assay type: functional, organism-based; summary of the method: as §1
J774.A1 [13] = test: Antiinflammatory activity in mouse J774A.1 cells assessed as inhibition of zymosan and IFNgamma-induced cytoplasmic calcium flux at 1 uM preincubated for 1 hr followed by zymosan and IFNgamma addition measured over 10 mins by FLIPR assay; assay type: functional, cell-based
Summary of the method: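 J774A.1 macrophages preincubated 1 h with HBSS or compound (1 μM), then stimulated with zymosan plus IFN-γ. Intracellular calcium followed over 600 s with a FLIPR Calcium Plus kit; mean signal from 360−600 s after stimulus used for analysis; quadruplicate wells.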

## COC(=O)c1cc(O)c(O)c(O)c1 [GALLIC ACID METHYL ESTER]
Mus musculus [1]
  inhibition: Active
Mus musculus [2]
  inhibition in vivo at 7 mg/kg: 74%
Mus musculus [3]
  inhibition: Active
Mus musculus [4]
  inhibition: Active
Mus musculus [5]
  inhibition in vivo at 7 mg/kg: 49%
J774.A1 [6]
  inhibition: Active
[7]
  viability at 2 h, 100 µM: ≥ 92%
J774.A1 [8]
  inhibition: Active
Mus musculus [9]
  Activity: Active
Neutrophil [10]
  inhibition: Active
Neutrophil [11]
  inhibition: Active
Mus musculus [12]
  inhibition: Active
J774.A1 [13]
  inhibition: Active
